Data taken from ChEMBL document CHEMBL4118079, “Discovery of novel naphthoquinone derivatives as inhibitors of the tumor cell specific M2 isoform of pyruvate kinase” (Eur J Med Chem, 2017).

How the values were obtained:
HCT-116 = assay: Antiproliferative activity against human HCT116 cells after 48 hrs by MTS assay; assay type: functional, cell-based; settings: HCT-116, 48 h
Outline: (§1)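 Cells kept in RPMI 1640 with 9% FBS at 37°C, 5% CO2. 5000 cells/well seeded, left 12 h, then exposed to a range of compound concentrations or DMSO (negative control) for 48 h. MTS added, 3 h at 37°C, absorbance read at 490 nm. IC50 ± SD.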

Pyruvate kinase PKM [1] = biological target: T1, Pyruvate kinase PKM (Homo sapiens, UniProt P14618); assay: Inhibition of recombinant human N-terminal His-tagged PKM2 expressed in Escherichia coli BL21 preincubated for 15 mins followed by PEP/NADH addition measured at 30 secs interval for 3 to 6 mins by fluorescent PK-LDH assay
Outline: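 Human PKM2 with an N-terminal His tag, expressed in E. coli BL21 and Ni-agarose purified. Enzyme and compound preincubated 15 min in 50 mM Tris–HCl pH 7.5, 10 mM KCl, 5 mM MgCl2. NADH fluorescence read kinetically every 30 s for 3–6 min. IC50.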

NCI-H1299 = assay: Antiproliferative activity against human NCI-H1299 cells after 48 hrs by MTS assay; assay type: functional, cell-based; settings: NCI-H1299, 48 h; outline: as §1
HeLa = assay: Antiproliferative activity against human HeLa cells after 48 hrs by MTS assay; assay type: functional, cell-based; outline: as §1
[2] = Selectivity index, ratio of IC50 for human BEAS2B cells to IC50 for human NCI-H1299 cells; assay type: toxicity; settings: BEAS2B cells and NCI-H1299 cells, read-out: Ratio IC50
BEAS-2B = assay: Cytotoxicity against human BEAS2B cells assessed as reduction in cell viability after 48 hrs by MTS assay; assay type: cell-based; outline: as §1
Pyruvate kinase PKM [3] = biological target: T1, Pyruvate kinase PKM; assay: Inhibition of recombinant human N-terminal His-tagged PKM1 expressed in Escherichia coli BL21 preincubated for 15 mins followed by PEP/NADH addition measured at 30 secs interval for 3 to 6 mins by fluorescent PK-LDH assay
Outline: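 Human PKM1 with an N-terminal His tag, expressed in E. coli BL21 and Ni-agarose purified. Activity measured by PK–LDH coupling, with pyruvate formation tracked as NADH depletion by fluorescence in kinetic mode. IC50.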
Target sequence in this assay (P14618 whole entry): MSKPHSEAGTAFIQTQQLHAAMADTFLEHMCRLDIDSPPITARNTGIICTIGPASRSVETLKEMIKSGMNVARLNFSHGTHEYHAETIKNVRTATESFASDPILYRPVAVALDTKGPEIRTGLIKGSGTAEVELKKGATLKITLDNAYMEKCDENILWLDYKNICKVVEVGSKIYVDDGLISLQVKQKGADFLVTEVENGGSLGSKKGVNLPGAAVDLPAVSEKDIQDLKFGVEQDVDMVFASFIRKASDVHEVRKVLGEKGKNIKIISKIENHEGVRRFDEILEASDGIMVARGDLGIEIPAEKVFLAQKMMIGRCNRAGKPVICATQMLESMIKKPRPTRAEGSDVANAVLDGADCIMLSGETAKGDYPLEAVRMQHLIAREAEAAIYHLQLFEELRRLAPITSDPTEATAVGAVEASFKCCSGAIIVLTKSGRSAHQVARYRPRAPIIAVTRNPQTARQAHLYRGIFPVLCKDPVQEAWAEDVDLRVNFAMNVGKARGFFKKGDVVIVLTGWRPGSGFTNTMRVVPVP

Homo sapiens [4] = species on record: Homo sapiens; assay: Selectivity ratio of IC50 for recombinant human N-terminal His-tagged PKM1 expressed in Escherichia coli BL21 to IC50 for recombinant human N-terminal His-tagged PKM2 expressed in Escherichia coli BL21
Pyruvate kinase PKLR = Pyruvate kinase PKLR (Homo sapiens, UniProt P30613); assay: Inhibition of recombinant human N-terminal His-tagged PKL expressed in Escherichia coli preincubated for 15 mins followed by PEP/NADH addition measured at 30 secs interval for 3 to 6 mins by fluorescent PK-LDH assay
Homo sapiens [5] = species on record: Homo sapiens; assay: Selectivity ratio of IC50 for recombinant human N-terminal His-tagged PKL expressed in Escherichia coli to IC50 for recombinant human N-terminal His-tagged PKM2 expressed in Escherichia coli BL21

Chain of Pyruvate kinase PKLR (P30613 whole entry): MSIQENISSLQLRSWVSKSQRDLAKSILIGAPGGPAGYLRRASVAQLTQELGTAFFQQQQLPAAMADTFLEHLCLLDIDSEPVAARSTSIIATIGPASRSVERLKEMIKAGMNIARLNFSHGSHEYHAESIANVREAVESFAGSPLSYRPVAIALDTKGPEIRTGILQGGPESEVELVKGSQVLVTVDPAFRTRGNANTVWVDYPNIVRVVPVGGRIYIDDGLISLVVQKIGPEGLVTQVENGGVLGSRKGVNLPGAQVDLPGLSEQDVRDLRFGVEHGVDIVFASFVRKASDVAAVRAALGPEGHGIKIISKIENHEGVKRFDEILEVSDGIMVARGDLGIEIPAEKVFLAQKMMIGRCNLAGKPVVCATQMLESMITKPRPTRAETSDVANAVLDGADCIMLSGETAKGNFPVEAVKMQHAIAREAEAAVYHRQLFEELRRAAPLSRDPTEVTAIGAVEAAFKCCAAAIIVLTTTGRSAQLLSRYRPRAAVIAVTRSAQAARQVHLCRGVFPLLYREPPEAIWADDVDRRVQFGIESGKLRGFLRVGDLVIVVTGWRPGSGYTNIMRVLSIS

Row | SMILES | IC50 (HCT-116) [µM] | IC50 (Pyruvate kinase PKM [1]) [µM] | IC50 (NCI-H1299) [µM] | IC50 (HeLa) [µM] | selectivity ratio [2] | IC50 (BEAS-2B) [µM] | IC50 (Pyruvate kinase PKM [3]) [µM] | inhibition (Pyruvate kinase PKM [1]) | Ratio IC50 (Homo sapiens [4]) | IC50 (Pyruvate kinase PKLR) [µM] | Ratio IC50 (Homo sapiens [5])
1 | CC1=C(CSC(=S)N2CC(C)OC(C)C2)C(=O)c2ccccc2C1=O (stereo unspecified) | 1.1 | 11.7 | 1.47 | 0.87 |  |  |  |  |  |  | 
2 | CCCN(CCC)C(=S)SC1=C(C)C(=O)c2ccccc2C1=O | 4.3 | 9.98 | 15.6 | > 20 |  |  |  |  |  |  | 
3 | CC1=C(CSC(=S)N(CCO)CCO)C(=O)c2ccccc2C1=O | 2.23 | > 20 | 1.95 | 4.8 |  |  |  |  |  |  | 
4 | CC1=C(CSC(=S)NCc2ccncc2)C(=O)c2ccccc2C1=O | 0.59 | > 20 | 0.67 | 0.5 |  |  |  |  |  |  | 
5 | CC1=C(CSC(=S)N2CCCC2)C(=O)c2ccccc2C1=O | 1.46 | 19.7 | 1.64 | 0.88 |  |  |  |  |  |  | 
6 | CC1=C(CSC(=S)N2CCN(C)CC2)C(=O)c2ccccc2C1=O | 2.84 | 14.2 | 2.44 | 1.57 |  |  |  |  |  |  | 
7 | CC1=C(CSC(=S)N2CCSCC2)C(=O)c2ccccc2C1=O | 0.89 | 5.89 | 1.19 | 0.32 | 8.6 | 10.5 |  |  |  |  | 
8 | CNC(=S)SCC1=C(C)C(=O)c2ccccc2C1=O | 4.59 | > 20 | 5.39 | 8.36 |  |  |  |  |  |  | 
9 | C=CCN(CC=C)C(=S)SCC1=C(C)C(=O)c2ccccc2C1=O | 2.17 | 14.1 | 3.2 | 1.16 |  |  |  |  |  |  | 
10 | CC1=C(CSC(=S)NN2CCCCC2)C(=O)c2ccccc2C1=O | 7.36 | > 20 | 4.37 | 10.4 |  |  |  |  |  |  | 
11 | O=C1C=C(CSC(=S)N2CCN(c3ccccc3)CC2)C(=O)c2ccccc21 | > 20 | 1.4 | 8.71 | > 20 |  |  | 6.26 | Dose-dependent effect | 4.5 | 3.8 | 2.7
12 | CC1=C(CSC(=S)NCc2ccccc2)C(=O)c2ccccc2C1=O | 1.72 | 2.21 | 4.84 | 1.3 |  |  |  |  |  |  | 
13 | CCCN(CCC)C(=S)SCc1cc(OC)c2ccccc2c1OC | > 20 | 15.7 | > 20 | > 20 |  |  |  |  |  |  | 
14 | CC1=C(CSC(=S)N2CCOCC2)C(=O)c2ccccc2C1=O | 0.8 | 15.2 | 1.23 | 0.95 |  |  |  |  |  |  | 
15 | CCCCN(CCCC)C(=S)SCC1=C(C)C(=O)c2ccccc2C1=O | 10.9 | 4.57 | 6.41 | 18.5 |  |  |  |  |  |  | 
16 | CC(=O)N1CCN(C(=S)SCC2=C(C)C(=O)c3ccccc3C2=O)CC1 | 2.08 | > 20 | 4.68 | 3.52 |  |  |  |  |  |  | 
